Data taken from ChEMBL document CHEMBL1811913, “Trimethoxy-chalcone derivatives inhibit growth of Leishmania braziliensis: synthesis, biological evaluation, molecular modeling and structure-activity relationship (SAR)” (Bioorg Med Chem, 2011).
Active and inactive are the calls of the source. No cut-off for these calls is given here.

What was measured:
Leishmania braziliensis [1] = experiment: Antileishmanial activity against promastigotes form of Leishmania braziliensis MHOM/BR/75/M2904 after 72 hrs; assay type: functional; conditions: MHOM/BR/75/M2904, 72 h
Summary of the method: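 5.0 × 10^6 promastigotes/mL were exposed to 500, 100, 50, 25, 10, 5 and 1 (DMSO ≤1% final) at 28 °C for 72 h, and living parasites were counted in a Neubauer chamber. IC50 came from linear regression, mean ± standard error of three independent experiments.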

[2] = Cytotoxicity against african green monkey Vero cells after 72 hrs; assay type: cell-based; conditions: chlorocebus sabaeus
[3] = Selectivity index, ratio of CC50 for african green monkey Vero cells to IC50 for promastigotes form of Leishmania braziliensis MHOM/BR/75/M2904; assay type: functional
Vero = experiment: Cytotoxicity against african green monkey Vero cells at 50 uM after 72 hrs; assay type: cell-based; conditions: chlorocebus sabaeus
Leishmania braziliensis [4] = experiment: Antileishmanial activity against promastigotes form of Leishmania braziliensis MHOM/BR/75/M2904 at 50 uM after 72 hrs; assay type: functional
[5] = biological target: T1, Nitric oxide synthase, inducible (Mus musculus) (UniProt P29477); experiment: Inhibition of iNOS-mediated LPS-induced nitric oxide production in mouse RAW264.7 cells; assay type: cell-based
T1 sequence (whole entry): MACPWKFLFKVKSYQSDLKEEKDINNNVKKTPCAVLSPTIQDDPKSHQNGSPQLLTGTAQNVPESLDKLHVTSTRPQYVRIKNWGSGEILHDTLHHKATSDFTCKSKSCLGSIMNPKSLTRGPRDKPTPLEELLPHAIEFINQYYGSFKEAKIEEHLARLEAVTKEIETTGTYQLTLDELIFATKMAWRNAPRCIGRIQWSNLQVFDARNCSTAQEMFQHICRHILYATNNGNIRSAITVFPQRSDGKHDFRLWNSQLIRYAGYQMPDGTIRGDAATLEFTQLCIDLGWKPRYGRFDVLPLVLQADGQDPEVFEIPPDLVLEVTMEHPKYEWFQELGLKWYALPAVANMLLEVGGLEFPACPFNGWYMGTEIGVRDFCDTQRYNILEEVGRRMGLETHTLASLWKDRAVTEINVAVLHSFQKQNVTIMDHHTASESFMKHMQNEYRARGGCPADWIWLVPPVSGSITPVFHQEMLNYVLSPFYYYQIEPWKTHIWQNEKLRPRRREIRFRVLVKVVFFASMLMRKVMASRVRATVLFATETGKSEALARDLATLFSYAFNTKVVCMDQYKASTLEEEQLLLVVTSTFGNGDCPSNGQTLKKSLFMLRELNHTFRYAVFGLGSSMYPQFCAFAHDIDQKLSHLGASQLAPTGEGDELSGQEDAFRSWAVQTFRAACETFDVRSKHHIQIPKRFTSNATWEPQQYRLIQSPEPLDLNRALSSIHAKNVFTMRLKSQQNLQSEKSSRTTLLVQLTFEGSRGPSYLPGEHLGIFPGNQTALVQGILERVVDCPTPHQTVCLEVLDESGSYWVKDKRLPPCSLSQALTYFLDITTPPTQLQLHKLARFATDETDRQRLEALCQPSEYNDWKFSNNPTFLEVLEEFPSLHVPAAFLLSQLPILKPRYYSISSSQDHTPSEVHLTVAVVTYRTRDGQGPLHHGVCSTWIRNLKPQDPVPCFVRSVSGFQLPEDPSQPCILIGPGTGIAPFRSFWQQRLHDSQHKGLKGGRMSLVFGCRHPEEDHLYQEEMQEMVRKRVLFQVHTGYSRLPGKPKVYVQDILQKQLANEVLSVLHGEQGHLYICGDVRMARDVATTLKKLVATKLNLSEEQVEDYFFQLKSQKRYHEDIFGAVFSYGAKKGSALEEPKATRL

Structure (SMILES) | IC50 (Leishmania braziliensis [1]) | inhibition [5] | CC50 at 72 h [2] | Ratio CC50/IC50 [3] | Activity (Vero) | inhibition (Leishmania braziliensis [4])
COc1cccc(/C=C/C(=O)c2cc(OC)c(OC)cc2OC)c1 | 14 µM |  | 295 µM | 21.1 |  | 
COc1cc(OC)c(C(=O)/C=C/c2ccc3c(c2)OCO3)c(OC)c1 |  |  |  |  | Non-toxic | inactive
COc1cc(OC)c(C(=O)/C=C/c2ccc(Cl)c(Cl)c2)cc1OC | 148 µM |  | 906 µM | 6.1 |  | 
COc1cc(OC)c(C(=O)/C=C/c2cccc(Cl)c2)cc1OC | 15.4 µM |  | 382 µM | 24.8 |  | 
COc1cc(OC)c(C(=O)/C=C/c2ccccc2Cl)cc1OC |  |  |  |  | Non-toxic | inactive

Continued, in another order:

IC50 (Leishmania braziliensis [1]) | inhibition [5] | Structure (SMILES) | CC50 at 72 h [2] | Ratio CC50/IC50 [3] | Activity (Vero) | inhibition (Leishmania braziliensis [4])
194 µM |  | COc1cc(O)c(C(=O)/C=C/c2cccc(Cl)c2)c(OC)c1 | 341 µM | 1.8 |  | 
29.7 µM |  | COc1cc(OC)c(C(=O)/C=C/c2ccc(Cl)cc2)cc1OC | 279 µM | 9.4 |  | 
6 µM |  | N=C(N)c1ccc(OCCCCCOc2ccc(C(=N)N)cc2)cc1 [PENTAMIDINE] |  |  |  | 
12.8 µM |  | COc1cc(OC)c(C(=O)/C=C/c2ccccc2)cc1OC | 392 µM | 30.6 |  | 
 | Active | COc1cc(OC)c(C(=O)/C=C/c2ccccc2Cl)c(OC)c1 |  |  |  | 
